In brackets after ≈: the same amount, converted by molar mass.
How the values were obtained:
Format in all cases: functional
Staphylococcus aureus [1] = assay: Antimicrobial activity against linezolid-resistant methicillin-resistant Staphylococcus aureus NRS119 harboring G2576U mutation in peptidyl transferase centre by broth microdilution method
Method in brief: (§1)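 MIC by CLSI broth microdilution for aerobically growing bacteria, in Mueller-Hinton II broth. Test organisms were recent clinical isolates from diverse geographic centers plus laboratory-derived oxazolidinone-resistant mutants. QC strains S. aureus ATCC 29213 and E. faecalis ATCC 29212 were included in each assay set to confirm proper assay performance.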

Staphylococcus aureus [2] = assay: Antimicrobial activity against linezolid-resistant Staphylococcus aureus 1652 harboring U2500A mutation in peptidyl transferase centre by broth microdilution method; method in brief: as §1
Staphylococcus aureus [3] = assay: Antimicrobial activity against linezolid-resistant Staphylococcus aureus 004-737X harboring plasmid borne cfr gene by broth microdilution method; method in brief: as §1
Enterococcus faecalis [4] = assay: Antimicrobial activity against linezolid-resistant Enterococcus faecalis 411 harboring G2576U mutation in peptidyl transferase centre by broth microdilution method; method in brief: as §1
Staphylococcus aureus [5] = assay: Antimicrobial activity against linezolid-resistant Staphylococcus aureus 131-6952X harboring plasmid borne cfr gene by broth microdilution method; method in brief: as §1
Staphylococcus aureus [6] = assay: Antimicrobial activity against […] 29213 by broth microdilution method; method in brief: as §1
Staphylococcus aureus [7] = assay: Antimicrobial activity against linezolid-resistant Staphylococcus aureus by broth microdilution method; method in brief: as §1
Staphylococcus aureus [8] = assay: Antimicrobial activity against linezolid-resistant Staphylococcus aureus 425 harboring G2447U in peptidyl transferase centre by broth microdilution method; method in brief: as §1
Staphylococcus aureus [9] = assay: Antimicrobial activity against linezolid-resistant Staphylococcus aureus CM/05 3067 harboring chromosomal cfr gene by broth microdilution method; method in brief: as §1
Enterococcus faecium [10] = assay: Antimicrobial activity against linezolid-resistant Enterococcus faecium 854 harboring G2576U mutation in peptidyl transferase centre by broth microdilution method; method in brief: as §1
Staphylococcus aureus [11] = assay: Antimicrobial activity against Staphylococcus aureus 1651 harboring G2576U mutation in peptidyl transferase centre by broth microdilution method; method in brief: as §1
Staphylococcus aureus [12] = assay: Antimicrobial activity against linezolid-resistant methicillin-resistant Staphylococcus aureus NRS121 harboring G2576U mutation in peptidyl transferase centre by broth microdilution method; method in brief: as §1
[13] = system: Staphylococcus epidermidis; assay: Antimicrobial activity against linezolid-resistant Staphylococcus epidermidis by broth microdilution method; method in brief: as §1
Staphylococcus aureus [14] = assay: Antimicrobial activity against linezolid-resistant methicillin-resistant Staphylococcus aureus NRS271 harboring G2576U mutation in peptidyl transferase centre by broth microdilution method; method in brief: as §1
Enterococcus faecalis [15] = assay: Antimicrobial activity against linezolid-resistant Enterococcus faecalis by broth microdilution method; method in brief: as §1
Enterococcus faecalis [16] = assay: Antimicrobial activity against linezolid-resistant Enterococcus faecalis 412 harboring G2576U mutation in peptidyl transferase centre by broth microdilution method; method in brief: as §1
Mammaliicoccus sciuri = assay: Antimicrobial activity against linezolid-resistant Staphylococcus sciuri by broth microdilution method; method in brief: as §1
Staphylococcus aureus [17] = assay: Antimicrobial activity against linezolid-resistant methicillin-resistant Staphylococcus aureus NRS120 harboring G2576U mutation in peptidyl transferase centre by broth microdilution method
Enterococcus faecium [18] = assay: Antimicrobial activity against linezolid-resistant Enterococcus faecium by broth microdilution method; method in brief: as §1
Staphylococcus aureus [19] = assay: Antimicrobial activity against linezolid-resistant methicillin-resistant Staphylococcus aureus NRS127 by broth microdilution method; method in brief: as §1
Staphylococcus hominis = assay: Antimicrobial activity against linezolid-resistant Staphylococcus hominis by broth microdilution method; method in brief: as §1
Staphylococcus aureus [20] = assay: Antimicrobial activity against linezolid-resistant Staphylococcus aureus 480 harboring G2447U in peptidyl transferase centre by broth microdilution method; method in brief: as §1
Enterococcus faecalis [21] = assay: Antimicrobial activity against linezolid-resistant Enterococcus faecalis 413 harboring G2576U mutation in peptidyl transferase centre by broth microdilution method; method in brief: as §1
Enterococcus faecalis [22] = assay: Antimicrobial activity against linezolid-resistant Enterococcus faecalis 414 harboring G2576U mutation in peptidyl transferase centre by broth microdilution method; method in brief: as §1
Enterococcus faecalis [23] = assay: Antimicrobial activity against linezolid-resistant Enterococcus faecalis 1172 harboring G2576U mutation in peptidyl transferase centre by broth microdilution method; method in brief: as §1
Enterococcus faecalis [24] = assay: Antimicrobial activity against linezolid-resistant Enterococcus faecalis 3124 harboring G2576U mutation in peptidyl transferase centre by broth microdilution method; method in brief: as §1
Enterococcus faecalis [25] = assay: Antimicrobial activity against linezolid-resistant Enterococcus faecalis 3128 harboring G2576U mutation in peptidyl transferase centre by broth microdilution method; method in brief: as §1

Structure (SMILES) | MIC (Staphylococcus aureus [1]) | MIC (Staphylococcus aureus [2]) | MIC (Staphylococcus aureus [3]) | MIC (Enterococcus faecalis [4]) | MIC (Staphylococcus aureus [5]) | MIC (Staphylococcus aureus [6]) | MIC50 (Staphylococcus aureus [7]) | MIC90 (Staphylococcus aureus [7]) | MIC (Staphylococcus aureus [8]) | MIC (Staphylococcus aureus [9]) | MIC (Enterococcus faecium [10]) | MIC (Staphylococcus aureus [11]) | MIC (Staphylococcus aureus [12]) | MIC50 [13] | MIC (Enterococcus faecalis [16]) | MIC (Staphylococcus aureus [19]) | MIC (Staphylococcus aureus [20]) | MIC (Enterococcus faecalis [21]) | MIC (Enterococcus faecalis [22]) | MIC (Enterococcus faecalis [23]) | also measured
Cn1nnc(-c2ccc(-c3ccc(N4C[C@H](CO)OC4=O)cc3F)cn2)n1 [TEDIZOLID] | 4 µg/mL (≈ 10.8 µM) | 4 µg/mL (≈ 10.8 µM) | 0.5 µg/mL (≈ 1.35 µM) | 2 µg/mL (≈ 5.4 µM) | 1 µg/mL (≈ 2.7 µM) | 1 µg/mL (≈ 2.7 µM) | 0.25 µg/mL (≈ 0.675 µM) | 2 µg/mL (≈ 5.4 µM) | 8 µg/mL (≈ 21.6 µM) | 1 µg/mL (≈ 2.7 µM) | 2 µg/mL (≈ 5.4 µM) | 2 µg/mL (≈ 5.4 µM) | 4 µg/mL (≈ 10.8 µM) | 4 µg/mL (≈ 10.8 µM) | 2 µg/mL (≈ 5.4 µM) | 1 µg/mL (≈ 2.7 µM) | 16 µg/mL (≈ 43.2 µM) |  |  |  | MIC90 [13]: 8 µg/mL (≈ 21.6 µM); MIC (Staphylococcus aureus [14]): 2 µg/mL (≈ 5.4 µM); MIC50 (Enterococcus faecalis [15]): 4 µg/mL (≈ 10.8 µM); MIC90 (Enterococcus faecalis [15]): 4 µg/mL (≈ 10.8 µM); MIC (Mammaliicoccus sciuri): 2 µg/mL (≈ 5.4 µM); MIC (Staphylococcus aureus [17]): 8 µg/mL (≈ 21.6 µM); MIC50 (Enterococcus faecium [18]): 2 µg/mL (≈ 5.4 µM); MIC90 (Enterococcus faecium [18]): 4 µg/mL (≈ 10.8 µM); MIC (Staphylococcus hominis): 2 µg/mL (≈ 5.4 µM)
CC(=O)NC[C@H]1CN(c2ccc(N3CCOCC3)c(F)c2)C(=O)O1 [LINEZOLID] | 64 µg/mL (≈ 190 µM) | 32 µg/mL (≈ 94.9 µM) | 8 µg/mL (≈ 23.7 µM) |  | 32 µg/mL (≈ 94.9 µM) |  | 2 µg/mL (≈ 5.93 µM) | 16 µg/mL (≈ 47.4 µM) | 32 µg/mL (≈ 94.9 µM) | 16 µg/mL (≈ 47.4 µM) | 16 µg/mL (≈ 47.4 µM) | 16 µg/mL (≈ 47.4 µM) | 64 µg/mL (≈ 190 µM) | 32 µg/mL (≈ 94.9 µM) |  | 8 µg/mL (≈ 23.7 µM) | > 32 µg/mL | 32 µg/mL (≈ 94.9 µM) | 32 µg/mL (≈ 94.9 µM) |  | MIC90 [13]: > 128 µg/mL; MIC (Staphylococcus aureus [14]): 32 µg/mL (≈ 94.9 µM); MIC50 (Enterococcus faecalis [15]): 32 µg/mL (≈ 94.9 µM); MIC90 (Enterococcus faecalis [15]): 32 µg/mL (≈ 94.9 µM); MIC (Mammaliicoccus sciuri): 16 µg/mL (≈ 47.4 µM); MIC (Staphylococcus aureus [17]): 64 µg/mL (≈ 190 µM); MIC50 (Enterococcus faecium [18]): 32 µg/mL (≈ 94.9 µM); MIC90 (Enterococcus faecium [18]): 64 µg/mL (≈ 190 µM); MIC (Staphylococcus hominis): 16 µg/mL (≈ 47.4 µM)
CN[C@H](CC(C)C)C(=O)N[C@H]1C(=O)N[C@@H](CC(N)=O)C(=O)N[C@H]2C(=O)N[C@H]3C(=O)N[C@H](C(=O)N[C@H](C(=O)O)c4cc(O)cc(O)c4-c4cc3ccc4O)[C@H](O)c3ccc(c(Cl)c3)Oc3cc2cc(c3O[C@@H]2O[C@H](CO)[C@@H](O)[C@H](O)[C@H]2O[C@H]2C[C@](C)(N)[C@H](O)[C@H](C)O2)Oc2ccc(cc2Cl)[C@H]1O [VANCOMYCIN] |  |  |  | 1 µg/mL (≈ 0.69 µM) |  |  |  |  |  |  | > 32 µg/mL |  |  |  | 1 µg/mL (≈ 0.69 µM) |  |  | 1 µg/mL (≈ 0.69 µM) | 32 µg/mL (≈ 22.1 µM) | > 32 µg/mL | MIC (Enterococcus faecalis [24]): > 32 µg/mL; MIC (Enterococcus faecalis [25]): > 32 µg/mL
Cc1onc(-c2ccccc2)c1C(=O)N[C@@H]1C(=O)N2[C@@H]1SC(C)(C)[C@@H]2C(=O)O [OXACILLIN] |  | 32 µg/mL (≈ 79.7 µM) | > 2 µg/mL | > 32 µg/mL | > 2 µg/mL | 0.12 µg/mL (≈ 0.299 µM) |  |  | 0.12 µg/mL (≈ 0.299 µM) | > 32 µg/mL | > 32 µg/mL | > 32 µg/mL |  |  | 16 µg/mL (≈ 39.9 µM) | 32 µg/mL (≈ 79.7 µM) | < 0.03 µg/mL | > 32 µg/mL | 16 µg/mL (≈ 39.9 µM) | 32 µg/mL (≈ 79.7 µM) | MIC (Enterococcus faecalis [24]): 8 µg/mL (≈ 19.9 µM); MIC (Enterococcus faecalis [25]): 2 µg/mL (≈ 4.98 µM)
CC1(C)S[C@@H]2[C@H](NC(=O)Cc3ccccc3)C(=O)N2[C@H]1C(=O)O [PENICILLIN G] |  | 32 µg/mL (≈ 95.7 µM) |  | 4 µg/mL (≈ 12 µM) |  | 1 µg/mL (≈ 2.99 µM) |  |  | 1 µg/mL (≈ 2.99 µM) |  |  | 16 µg/mL (≈ 47.8 µM) |  |  | 2 µg/mL (≈ 5.98 µM) | 16 µg/mL (≈ 47.8 µM) | 0.25 µg/mL (≈ 0.748 µM) | 4 µg/mL (≈ 12 µM) | 1 µg/mL (≈ 2.99 µM) | 4 µg/mL (≈ 12 µM) | 
